From ChEMBL document CHEMBL3352552, “Total synthesis and antibacterial testing of the A54556 cyclic acyldepsipeptides isolated from Streptomyces hawaiiensis” (J Nat Prod, 2014)
In brackets after ≈: the same amount, converted by molar mass. Activity calls are given as the source filed them. The rule behind the calls is not given here. Where a SMILES comes first, the peptide text is derived from it. Bridges are numbered along the chain shown (N, C = ends). [ ]: non-standard residue; d: D form. The star is where a group is joined. Octatrienoyl(2E,4E,6E) = C/C=C/C=C/C=C/C(=O)*; Hexadienoyl(2E,4E) = C/C=C/C=C/C(=O)*; Pro(4R-Me) = C[C@H]1CN[C@H](C(=O)O)C1; NMeA = CN[C@@H](C)C(=O)O; X1 = CCC/C=C/C=C/C(=O)*

Key:
Staphylococcus aureus = assay: Antibacterial activity against Staphylococcus aureus ATCC 29213 incubated for 16 to 18 hrs by broth microdilution method; type: functional
How it was run: (§1)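 Colonies pre-grown 16−18 h at 37 °C in moist 5% CO₂ (Staph. aureus on LB agar; the others on GC agar with 1% IsoVitaleX), then diluted in BHI + 1% IsoVitaleX. Inoculum set by OD (600 nm Staph. aureus and S. pneumoniae; 550 nm N. meningitidis) to give ∼5 × 10⁵ cfu/mL per well. Twofold dilutions run 128–0.0625 μg/mL final. DMSO-only and medium blanks were included, with three independent plates, incubated 16−18 h at 37 °C in 5% CO₂.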

[1] = target: ATP-dependent Clp protease proteolytic subunit (Escherichia coli (strain K12)) (UniProt P0A6G7); assay: Activation of Escherichia coli ClpP assessed as degradation of casein-FITC substrate at 5 uM fluorescence-based biochemical assay
Neisseria meningitidis = assay: Antibacterial activity against Neisseria meningitidis H44/76 incubated for 16 to 18 hrs by broth microdilution method; type: functional; how it was run: as §1
Streptococcus pneumoniae = assay: Antibacterial activity against Streptococcus pneumoniae ATCC 49619 incubated for 16 to 18 hrs by broth microdilution method; type: functional; how it was run: as §1
[2] = target: ATP-dependent Clp protease proteolytic subunit (Escherichia coli (strain K12), UniProt P0A6G7); assay: Activation of Escherichia coli ClpP by ITC method
ATP-dependent Clp protease proteolytic subunit, sequence (P0A6G7 whole entry): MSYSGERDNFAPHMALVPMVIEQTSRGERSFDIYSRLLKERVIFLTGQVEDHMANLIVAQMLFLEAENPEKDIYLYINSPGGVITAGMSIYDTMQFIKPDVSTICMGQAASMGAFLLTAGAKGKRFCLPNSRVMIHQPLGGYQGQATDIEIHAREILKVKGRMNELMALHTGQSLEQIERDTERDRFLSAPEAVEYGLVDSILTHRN

ATP-dependent Clp protease proteolytic subunit (Escherichia coli (strain K12)), sequence (P0A6G7 whole entry): as above

CCC/C=C/C=C/C(=O)N[C@@H](Cc1ccccc1)C(=O)N[C@H]1COC(=O)[C@@H]2C[C@@H](C)CN2C(=O)[C@H](C)NC(=O)[C@H](C)N(C)C(=O)[C@@H]2CCCN2C1=O (X1-FSP[NMeA]A[Pro(4R-Me)]; ester 2-C)
MIC (Staphylococcus aureus): 0.5 µg/mL (≈ 0.694 µM)
Activity [1]: Active
MIC (Neisseria meningitidis): < 0.0625 µg/mL
MIC (Streptococcus pneumoniae): < 0.0625 µg/mL

C[C@@H]1C[C@H]2C(=O)OC[C@H](NC(=O)[C@H](Cc3ccccc3)NC(=O)/C=C/C=C/CO)C(=O)N3CCC[C@H]3C(=O)N(C)[C@@H](C)C(=O)N[C@@H](C)C(=O)N2C1 (stereo in doubt)
MIC (Staphylococcus aureus): 128 µg/mL (≈ 181 µM)
Activity [1]: inactive
MIC (Neisseria meningitidis): 64 µg/mL (≈ 90.3 µM)
MIC (Streptococcus pneumoniae): 0.25 µg/mL (≈ 0.353 µM)

C/C=C/C=C/C(=O)N[C@@H](Cc1ccccc1)C(=O)N[C@H]1COC(=O)[C@@H]2CCCN2C(=O)[C@H](C)NC(=O)[C@H](C)N(C)C(=O)[C@@H]2CCCN2C1=O ({Hexadienoyl(2E,4E)}-FSP[NMeA]AP; ester 2-C)
MIC (Staphylococcus aureus): 16 µg/mL (≈ 23.6 µM)
Activity [1]: inactive
MIC (Neisseria meningitidis): 4 µg/mL (≈ 5.89 µM)
MIC (Streptococcus pneumoniae): 0.25 µg/mL (≈ 0.368 µM)

C/C=C/C=C/C(=O)N[C@@H](Cc1ccccc1)C(=O)N[C@H]1COC(=O)[C@@H]2C[C@@H](C)CN2C(=O)[C@H](C)NC(=O)[C@H](C)N(C)C(=O)[C@@H]2CCCN2C1=O ({Hexadienoyl(2E,4E)}-FSP[NMeA]A[Pro(4R-Me)]; ester 2-C)
MIC (Staphylococcus aureus): 4 µg/mL (≈ 5.77 µM)
Activity [1]: inactive
MIC (Neisseria meningitidis): 2 µg/mL (≈ 2.89 µM)
MIC (Streptococcus pneumoniae): 0.125 µg/mL (≈ 0.18 µM)

C/C=C/C=C/C=C/C(=O)N[C@@H](Cc1ccccc1)C(=O)N[C@H]1COC(=O)[C@@H]2CCCN2C(=O)[C@H](C)NC(=O)[C@H](C)N(C)C(=O)[C@@H]2CCCN2C1=O ({Octatrienoyl(2E,4E,6E)}-FSP[NMeA]AP; ester 2-C)
MIC (Staphylococcus aureus): 16 µg/mL (≈ 22.7 µM)
Activity [1]: Active
MIC (Neisseria meningitidis): 0.5 µg/mL (≈ 0.709 µM)
Kd [2]: 700 nM
MIC (Streptococcus pneumoniae): 0.5 µg/mL (≈ 0.709 µM)

C/C=C/C=C/C=C/C(=O)N[C@@H](Cc1ccccc1)C(=O)N[C@H]1COC(=O)[C@@H]2C[C@@H](C)CN2C(=O)[C@H](C)NC(=O)[C@H](C)N(C)C(=O)[C@@H]2CCCN2C1=O ({Octatrienoyl(2E,4E,6E)}-FSP[NMeA]A[Pro(4R-Me)]; ester 2-C)
MIC (Staphylococcus aureus): 4 µg/mL (≈ 5.56 µM)
Activity [1]: Active
MIC (Neisseria meningitidis): 0.125 µg/mL (≈ 0.174 µM)
Kd [2]: 300 nM
MIC (Streptococcus pneumoniae): < 0.0625 µg/mL

NC[C@@H]1O[C@@H](O[C@H]2[C@H](O)[C@@H](O[C@H]3O[C@H](CO)[C@@H](O)[C@H](N)[C@H]3O)[C@H](N)C[C@@H]2N)[C@@H](O)[C@H](O)[C@H]1O [KANAMYCIN A]
MIC (Neisseria meningitidis): 64 µg/mL (≈ 132 µM)

CN[C@H](CC(C)C)C(=O)N[C@H]1C(=O)N[C@@H](CC(N)=O)C(=O)N[C@H]2C(=O)N[C@H]3C(=O)N[C@H](C(=O)N[C@H](C(=O)O)c4cc(O)cc(O)c4-c4cc3ccc4O)[C@H](O)c3ccc(c(Cl)c3)Oc3cc2cc(c3O[C@@H]2O[C@H](CO)[C@@H](O)[C@H](O)[C@H]2O[C@H]2C[C@](C)(N)[C@H](O)[C@H](C)O2)Oc2ccc(cc2Cl)[C@H]1O [VANCOMYCIN]
MIC (Streptococcus pneumoniae): 2 µg/mL (≈ 1.38 µM)
